The values below come from ChEMBL document CHEMBL3286344, “Bromopyrrole alkaloids isolated from the Patagonian bryozoan Aspidostoma giganteum” (J Nat Prod, 2014).

The structures appear in SMILES notation.

The first test can be described thus: Cytotoxicity against human 786-O cells assessed as growth inhibition by MTS assay. Format: functional, cell-based. As to conditions: 786-0; call rule not given here. The essentials: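 Cells seeded at 2 × 10³/well in complete medium; after 24 h, serial doses 0.05−100 μM or DMSO vehicle in medium with 2% FBS for 3 days, medium with fresh compound replaced every 2 days. Viability by MTS reduction to formazan, read as 492/620 nm absorbance ratio; IC50 derived. Cells checked mycoplasma-free by Hoechst method.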
Background: Tetrazolium dyes change colour on reduction, which living cells bring about.
What is called IC50 is the concentration that gives 50% inhibition. Consider `O=C(NC[C@@H](O)c1cc(Br)c(O)c(Br)c1)c1[nH]cc(Br)c1Br`, for which the IC50 entry was “Not Active”.

For `O=C(NC[C@@H](O)c1cc(Br)c(O)c(Br)c1)c1cc(Br)c(Br)[nH]1`, the IC50 result was “Not Active”. Still for that read-out and setting: the same measure for `O=C(NC[C@@H](O)c1cc(Br)c(O)c(Br)c1)c1[nH]c(Br)c(Br)c1Br`: “Not Active”; for `O=C1N[C@H](O)[C@H](c2c(Br)[nH]c3ccc(Br)cc23)n2c(Br)c(Br)c(Br)c21`: “Not Active”; for `O=c1c2c(Br)c(Br)cn2c(-c2cc(Br)c(O)c(Br)c2)cn1-n1cc(-c2cc(Br)c(O)c(Br)c2)n2c(Br)c(Br)cc2c1=O`: “Not Active”. Turning to `CCO[C@H](CNC(=O)c1[nH]c(Br)c(Br)c1Br)c1cc(Br)c(O)c(Br)c1`, the IC50 result is recorded as “Not Active”.

The test is the same for the next values; noted with them: Homo sapiens, 786-0; read-out: IC50.
Take `COc1ccc(C(=O)C(NC(=O)c2cc(Br)c(Br)[nH]2)OC)cc1Br` (stereo unspecified): the IC50 turned out to be 100 µM.

As for `CO[C@H]1NC(=O)c2c(Br)c(Br)c(Br)n2[C@H]1c1c(Br)[nH]c2ccc(Br)cc12`, the IC50 came out at 7.8 µM. As to `O=c1[nH]cc(-c2c(Br)[nH]c3ccc(Br)cc23)n2c(Br)c(Br)c(Br)c12`, the IC50 came to 27 µM. With `O=C(NCCc1c(Br)[nH]c2cc(Br)cc(O)c12)c1cc(Br)c(Br)[nH]1`, the IC50 is 15.1 µM. `COc1cccc2c1C(=O)c1c(O)c3c(c(O)c1C2=O)C[C@@](O)(C(=O)CO)C[C@@H]3O[C@H]1C[C@H](N)[C@H](O)[C@H](C)O1` [DOXORUBICIN]: the IC50 is 0.13 µM.
